To fix the notation:
B1: tRNA (parent)
chain: GUUCCGUUGGCGUAAUGGUAACGCGUCUCCCUCCUAAGGAGAAGACUGCGGGUUCGAGUCCCGUACGGAACG

The results in this text go back to the RNAGym collection of RNA variant scans (doi:10.1126/science.aae0568).

Fewer inactive variants are shown than the library holds. Some results are limits rather than exact numbers.

The data set covers variants of B1. Kind of data set: yeast fitness relative to wild type (ratio to wild type); higher = fitter; tRNA-Arg(CCU), competitive growth, 37 C, YPD. In outline: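 Gene amplicons from the start population and from each of six end populations were read by 100-nucleotide paired-end sequencing. Those end populations came from pooled Saccharomyces cerevisiae strains carrying tRNA-Arg(CCU) gene variants at the native locus, competed in YPD at 37°C for 24 hours. Fitness relative to wild type was worked out from changes in genotype frequencies. Genotypes needed ≥ 100 starting reads, and estimates < 0.5 were set to 0.5.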
For C49U C55A, the yeast fitness worked out at 0.557.

On to C49U C55U, for which the yeast fitness was 0.649.

On to C46U C61G A70C, for which the yeast fitness is at most 0.5.

In the case of G48C C60A, the yeast fitness was 0.644.

On to C46G C49G C62A, for which the yeast fitness came out at 0.61.

Consider C49U U53A, for which the yeast fitness is 0.791.

With C49A A57C A69U, the yeast fitness was 0.528.

For the variant C49A A57C A69C, the yeast fitness is at most 0.5.

On to C46A G58A, for which the yeast fitness amounted to 0.837.

As for U47C C61G, the yeast fitness was determined as 0.671.

Consider C46U C49G, for which the yeast fitness turned out to be 0.997.

Turning to G48A U53C C60A C61U, the yeast fitness was at most 0.5.

G48A C61G: the yeast fitness was 0.559.

As to G50A A57C C66U, the yeast fitness was at most 0.5.

For C49U C61A A65U, the yeast fitness was at most 0.5.

Turning to C49A A57C A65G, the yeast fitness is at most 0.5.

As for G48U C61A, the yeast fitness was at most 0.5.

With G48C A65C, the yeast fitness came to 0.989.

On to C46U C66A, for which the yeast fitness was determined as 0.853.

Turning to C46U C66G, the yeast fitness amounted to 0.949.

Take C49A C62U: the yeast fitness worked out at 0.717.

Turning to U47G, the yeast fitness amounted to 0.633.

In the case of U47A, the yeast fitness was 0.99.

U47C: the yeast fitness turned out to be 1.

As to G48A G50A U54A, the yeast fitness is 0.597.

U47A U53A: the yeast fitness was 0.557.

For the variant G48A G51A A69U, the yeast fitness amounted to 0.755.

Regarding C46U G63C, the yeast fitness was found to be 0.753.

Regarding U47A G51A C55U, the yeast fitness amounted to 0.642.

As for C46A U64G, the yeast fitness is 0.82.

C49A A70G: the yeast fitness was 0.675.

As for C46G G52A C66U, the yeast fitness was determined as 0.631.

For the variant G48C G52C, the yeast fitness is 0.552.

As for G48C G56A C61A, the yeast fitness was at most 0.5.

With C46A G56A C61A, the yeast fitness was 0.603.

Take C46G A57C: the yeast fitness was determined as 0.61.

Regarding C46G A57U, the yeast fitness was determined as 0.907.

In the case of C49U C55U A69C, the yeast fitness turned out to be 0.665.

As to C49U U64A A69U, the yeast fitness amounted to 0.558.

As to C49U A65C A70G, the yeast fitness is 0.768.

Consider C49A G56C G68C, for which the yeast fitness amounted to 0.574.

In the case of C49U G50A, the yeast fitness was found to be 0.93.

Regarding G48C C66A, the yeast fitness was determined as 0.633.

Regarding U47A G52A, the yeast fitness was determined as 0.821.

For U47A G52C, the yeast fitness came out at 0.581.

For U47A G67A, the yeast fitness turned out to be 0.765.

Regarding U47A G67C, the yeast fitness was 0.88.

Regarding G48C G67U, the yeast fitness was determined as 0.811.

As for G48C G67A, the yeast fitness came out at 0.873.

On to U47G A69C, for which the yeast fitness came out at 0.69.

On to U47G A69U, for which the yeast fitness turned out to be 0.764.

On to C46U C49U U53C, for which the yeast fitness came to 0.703.

In the case of U47G C49A G63A G68A, the yeast fitness is at most 0.5.

As to U47C A65G G68C, the yeast fitness is 0.546.

In the case of G48A G58A U59G G67A, the yeast fitness was at most 0.5.

With U47A C61U A70C, the yeast fitness was 0.558.

Take C49G U53C: the yeast fitness came out at 0.723.

As to C49U G58A, the yeast fitness worked out at 0.948.

As to U47G U64C, the yeast fitness amounted to 0.622.

Turning to C46U A57U, the yeast fitness came out at 1.

Take C46G A57C G58A G67A: the yeast fitness was at most 0.5.

As for U47C C49G, the yeast fitness came out at 0.909.

In the case of G48C C49U A70C, the yeast fitness stood at 0.592.

Take U47A U64A: the yeast fitness was 0.677.

In the case of U47A C61A, the yeast fitness is 0.769.

U47A C61G: the yeast fitness was determined as 0.69.

As for C49U C60A C61A, the yeast fitness is 0.574.

Regarding C46U C62U, the yeast fitness came to 1.

With C46U C62A, the yeast fitness came to 0.684.

For C49A G63A, the yeast fitness was 0.582.

For U47G G52A C61A G67C, the yeast fitness was at most 0.5.

With C49U C55A C60A, the yeast fitness was at most 0.5.

As to C49U U53A G68A, the yeast fitness was at most 0.5.

On to C46G C60A, for which the yeast fitness was determined as 0.576.

In the case of C46U C49G G68A, the yeast fitness is 0.64.

For G48A A70U, the yeast fitness is 1.04.

On to G48A A70C, for which the yeast fitness turned out to be 0.956.

Consider C46A G68A A70C, for which the yeast fitness is 1.11.

On to U47A A65C C66G, for which the yeast fitness was at most 0.5.

U47A U59A U64G: the yeast fitness is at most 0.5.

Take G48A G63A: the yeast fitness turned out to be 0.887.

As to C46G G51A, the yeast fitness turned out to be 0.766.

With C46G G51C, the yeast fitness stood at 0.591.

Consider C49A C55G, for which the yeast fitness is at most 0.5.

In the case of U47C G48C A65C, the yeast fitness came to 0.619.

C46G U53A A65C: the yeast fitness is at most 0.5.

Turning to G48A G63A A70U, the yeast fitness turned out to be 0.811.

Turning to C46U C60A A69U, the yeast fitness was 0.57.

For G48A C55U G63A, the yeast fitness was 0.706.

For the variant C46A U53A, the yeast fitness is 0.738.

Turning to C46A G48A U64G, the yeast fitness came out at 0.951.

Consider C46G C60A G67U, for which the yeast fitness came to 0.536.

In the case of G48C C62U G68C, the yeast fitness was 0.557.

As for C49A C60G, the yeast fitness was 0.638.

For G48C G50A, the yeast fitness is 0.651.

On to C46A G48C, for which the yeast fitness was 0.924.

For C46U U54C G68A, the yeast fitness is at most 0.5.

With C46U A69U, the yeast fitness came to 1.03.

On to C46U A69C, for which the yeast fitness was 0.976.

Take G48C A65G G67C: the yeast fitness is at most 0.5.

As for G48C A57G G63A, the yeast fitness is at most 0.5.

C46A U64A A65C: the yeast fitness stood at 0.978.

Regarding C46G G56A A57C C61U, the yeast fitness amounted to 0.575.

Regarding C49U U54A C55G, the yeast fitness is at most 0.5.

As for C46A C62U A69C, the yeast fitness stood at 0.69.

For the variant G48A C62U, the yeast fitness was 1.01.

Turning to U47C C60U C62A, the yeast fitness was at most 0.5.

On to G48C U59C, for which the yeast fitness was determined as 0.929.

For the variant G48C U59G, the yeast fitness amounted to 0.722.

On to U47G C62U A65C, for which the yeast fitness is at most 0.5.

With U47G C62U A65U, the yeast fitness turned out to be 0.64.

For the variant C46G U59C, the yeast fitness was 1.05.

Regarding C46G C61G C62A, the yeast fitness is at most 0.5.

Consider G48A C61G A69C, for which the yeast fitness amounted to 0.603.

As to U47A C55G C66G, the yeast fitness came out at 0.639.

On to C49G G50A G68C A69G, for which the yeast fitness was at most 0.5.

G50A A69C: the yeast fitness came out at 0.74.

With C46G G67C, the yeast fitness was 0.86.

Take C46G G67A: the yeast fitness was 0.912.

On to U47C A69C, for which the yeast fitness was found to be 1.07.

As for G48A G58C C61A, the yeast fitness stood at 0.601.

Take G48A G56C A65G: the yeast fitness came out at 0.543.

For the variant C46A G48C U59G, the yeast fitness was found to be 0.534.

As to C49G U53A A70G, the yeast fitness was at most 0.5.

For G48A C49U A65G, the yeast fitness turned out to be 0.743.

Take U47G G52A: the yeast fitness was at most 0.5.

As for C49A C62U C66U, the yeast fitness amounted to 0.585.

For the variant G48C G67C A70U, the yeast fitness amounted to 0.53.

As for G50A A65G, the yeast fitness was found to be 1.03.

G50A A65C: the yeast fitness worked out at 0.887.

Take C49U A65C: the yeast fitness is 0.935.

On to C49U A65U, for which the yeast fitness stood at 0.91.

Take U47G C60U A65C: the yeast fitness is at most 0.5.

Regarding U47C G50C, the yeast fitness was found to be 0.633.

With C46U G63A A69C, the yeast fitness is 0.833.

C46U U53C: the yeast fitness was determined as 0.854.

With U47A C55A G68A, the yeast fitness was 0.532.

Regarding G48C U53C, the yeast fitness came to 0.694.

Regarding G48C U53G, the yeast fitness amounted to 0.635.

In the case of C46G G51C A70C, the yeast fitness is at most 0.5.

Turning to C46G C66G, the yeast fitness came to 0.986.

As for C46G C66U, the yeast fitness was 0.928.

As to C46A G67A, the yeast fitness came to 0.88.

Consider G48A G51A, for which the yeast fitness came to 1.04.

In the case of C46U G50A C61U, the yeast fitness amounted to 0.749.

For G48A A57G C61U C62U, the yeast fitness is at most 0.5.

Consider C46G A69C, for which the yeast fitness is 0.972.

For C46G A69U, the yeast fitness worked out at 1.03.

For the variant C49U G51A A69U, the yeast fitness was 0.573.

Regarding C46G G48C A65U G68A, the yeast fitness was at most 0.5.

As for C46U C49G G51C C66G, the yeast fitness is at most 0.5.

C49G G63C G68U: the yeast fitness is 0.522.

On to C49G G58A C66G, for which the yeast fitness came out at 0.564.

In the case of C46G U59G C61G, the yeast fitness is at most 0.5.

In the case of C46U C61G C66U A69U, the yeast fitness is at most 0.5.

In the case of C49G G52C, the yeast fitness is 0.664.

As for G48A G67A, the yeast fitness stood at 0.91.

In the case of G48A G67C, the yeast fitness amounted to 1.02.

Regarding C49A G67A G68U, the yeast fitness was at most 0.5.

With C46G G48C, the yeast fitness is 1.02.

In the case of U47A A65C, the yeast fitness amounted to 0.82.

As for U47A A65U, the yeast fitness was determined as 0.68.

Take C46U A65U: the yeast fitness is 0.883.

In the case of U47A C66U, the yeast fitness was 0.872.

Take G48A U54G A70U: the yeast fitness was at most 0.5.

Consider C49U C55U C61A, for which the yeast fitness is at most 0.5.

As for U47A G63A, the yeast fitness came out at 0.823.
